According to ChEMBL document CHEMBL5252516, “Linker Modification Strategies To Control the Prostate-Specific Membrane Antigen (PSMA)-Targeting and Pharmacokinetic Properties of DOTA-Conjugated PSMA Inhibitors” (J Med Chem, 2016):

Columns and labels:
[1] = target: T1, Glutamate carboxypeptidase 2 (Homo sapiens, UniProt Q04609); assay: Binding affinity to PSMA in human LNCaP cells after 45 mins in presence of 68Ga-labeled PSMA-10 by gamma counting assay; assay type: cell-based
Target sequence in this assay (Q04609 whole entry): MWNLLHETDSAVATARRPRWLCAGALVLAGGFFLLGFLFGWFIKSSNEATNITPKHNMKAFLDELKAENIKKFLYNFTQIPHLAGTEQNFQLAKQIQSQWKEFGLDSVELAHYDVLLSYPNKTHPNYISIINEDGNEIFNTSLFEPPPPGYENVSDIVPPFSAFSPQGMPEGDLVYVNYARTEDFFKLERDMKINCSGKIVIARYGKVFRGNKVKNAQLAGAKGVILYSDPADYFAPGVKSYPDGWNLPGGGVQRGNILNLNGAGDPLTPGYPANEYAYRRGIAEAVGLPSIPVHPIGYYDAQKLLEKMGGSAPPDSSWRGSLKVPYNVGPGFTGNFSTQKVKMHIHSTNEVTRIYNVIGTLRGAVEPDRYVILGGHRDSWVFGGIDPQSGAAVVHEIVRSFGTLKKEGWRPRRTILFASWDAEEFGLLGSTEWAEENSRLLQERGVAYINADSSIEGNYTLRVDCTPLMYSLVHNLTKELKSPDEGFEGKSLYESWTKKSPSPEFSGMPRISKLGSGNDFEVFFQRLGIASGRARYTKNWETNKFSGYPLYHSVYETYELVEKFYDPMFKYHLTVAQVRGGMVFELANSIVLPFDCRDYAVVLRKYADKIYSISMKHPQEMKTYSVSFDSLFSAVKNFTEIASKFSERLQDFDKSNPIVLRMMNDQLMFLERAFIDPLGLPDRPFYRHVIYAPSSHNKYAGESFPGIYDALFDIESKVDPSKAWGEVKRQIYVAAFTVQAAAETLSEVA

[2] = Retention time of the compound by HPLC; assay type: physicochemical
[3] = Distribution coefficient, logD of the compound at pH 7.4 in n-octanol/0.1 M HEPES by shake flask method; assay type: physicochemical
Outline: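 Radiolabelled compound shaken to equilibrium in n-octanol / 0.1 M HEPES pH 7.4. Aliquots of both phases gamma-counted and logD calculated from the phase ratio. Mean ± SD.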

[4] = target: T1, Glutamate carboxypeptidase 2; assay: Inhibition of PSMA in human LNCaP cells assessed as cell surface binding per 10^6 cells using 177Lu-labeled compound after 45 mins by gamma counting analysis; assay type: cell-based
Outline: (§1)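 LNCaP cells (10^5/well) seeded on poly-L-lysine 24 h before. Incubated 45 min at 37 °C with 32 nM 177Lu-labelled compound (25 GBq/µmol) in Opti-MEM, with or without 500 µM 2-PMPA as blocker. Four ice-cold PBS washes, surface fraction stripped with 50 mM glycine pH 2.8, internalized fraction released by 0.3 M NaOH lysis. Both fractions gamma-counted, specific values given as %IA/10^6 cells. Triplicate.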
Target sequence in this assay (Q04609 whole entry, looked up): as the sequence (Q04609 whole entry) above

[5] = target: T1, Glutamate carboxypeptidase 2; assay: Inhibition of PSMA in human LNCaP cells assessed as specific internalization per 10^6 cells using 177Lu-labeled compound after 45 mins by gamma counting analysis; assay type: cell-based; outline: as §1
Target sequence in this assay (Q04609 whole entry, looked up): as the sequence (Q04609 whole entry) above

[6] = Drug uptake in iv dosed BALB/c athymic nude mouse tumor xenografted with human LNCaP cells treated with 68Ga-labeled compound measured after 1 hr by microPET imaging analysis; assay type: ADME, organism-based; conditions: in vivo
Outline: (§2)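 Male BALB/c nu/nu mice, 6–8 weeks old, with subcutaneous LNCaP xenografts (6 × 10^6 cells in 50% Matrigel, right trunk) of about 1 cm. Tail-vein injection of 68Ga-labelled compound (~30 MBq, 0.5 nmol) under sevoflurane. Dynamic µPET: 60 min emission scan, then 100–120 min scan. SUVmean for tumor, muscle and kidney at 1 h; tumor/muscle ratio. One animal per compound.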

[7] = Drug uptake in iv dosed BALB/c athymic nude mouse muscle xenografted with human LNCaP cells treated with 68Ga-labeled compound measured after 1 hr by microPET imaging analysis; assay type: ADME, organism-based; conditions: in vivo; outline: as §2
[8] = Drug uptake in iv dosed BALB/c athymic nude mouse kidney xenografted with human LNCaP cells treated with 68Ga-labeled compound measured after 1 hr by microPET imaging analysis; assay type: ADME, organism-based; conditions: in vivo; outline: as §2
[9] = Ratio of drug uptake in tumor to muscle in iv dosed BALB/c athymic nude mouse xenografted with human LNCaP cells treated with 68Ga-labeled compound measured after 1 hr by microPET imaging analysis; assay type: ADME, organism-based; conditions: in vivo; outline: as §2
[10] = Binding affinity to human serum protein after 1 hr by gel filtration method; assay type: ADME
[11] = Drug uptake in iv dosed BALB/c athymic nude mouse tumor xenografted with human LNCaP cells treated with 68Ga-labeled compound measured upto 120 mins by microPET imaging analysis; assay type: ADME, organism-based; conditions: in vivo, 2 h; outline: as §2

SMILES	Ki [1] [nM]	Retention_time [2] [min]	logD [3]	specific cell surface binding (% of applied activity per 10^6 cells) [4] [%]	specific internalization (% of added activity per 10^6 cells) [5] [%]	SUV [6]	SUV [7]	SUV [8]	Ratio [9]	PB [10]	Drug uptake [11]
O=C(O)CC[C@H](NC(=O)N[C@@H](CCCCNC(=O)[C@H](Cc1ccc2ccccc2c1)NC(=O)c1ccc(CNC(=O)CN2CCN(CC(=O)O)CCN(CC(=O)O)CCN(CC(=O)O)CC2)cc1)C(=O)O)C(=O)O	1.81	2.32	-2.1	16.8	7.17	0.52	0.1	3.63	5.2	Not Active	Active
O=C(O)CC[C@H](NC(=O)N[C@@H](CCCCNC(=O)CCCCCNC(=O)c1ccc(CNC(=O)CN2CCN(CC(=O)O)CCN(CC(=O)O)CCN(CC(=O)O)CC2)cc1)C(=O)O)C(=O)O	15.3	1.74	-1.92	17.7	2.11	0.3	0.08	4.7	3.8	Not Active	Not Active
O=C(O)CC[C@H](NC(=O)N[C@@H](CCCCNC(=O)[C@H]1CC[C@H](CNC(=O)[C@H]2CC[C@H](CNC(=O)CN3CCN(CC(=O)O)CCN(CC(=O)O)CCN(CC(=O)O)CC3)CC2)CC1)C(=O)O)C(=O)O	21	2.08	-1.12	3.88	1.43	0.3	0.13	4.29	2.3	Not Active	Not Active
O=C(O)CC[C@H](NC(=O)N[C@@H](CCCCNC(=O)c1ccc(CNC(=O)c2ccc(CNC(=O)c3ccc(CNC(=O)CN4CCN(CC(=O)O)CCN(CC(=O)O)CCN(CC(=O)O)CC4)cc3)cc2)cc1)C(=O)O)C(=O)O	0.53	1.95	-2.06	21.4	12.5	0.58	0.11	4.16	5.4	Not Active	Active
O=C(O)CC[C@H](NC(=O)N[C@@H](CCCCNC(=O)[C@H]1CC[C@H](CNC(=O)c2ccc(CNC(=O)CN3CCN(CC(=O)O)CCN(CC(=O)O)CCN(CC(=O)O)CC3)cc2)CC1)C(=O)O)C(=O)O	24.7	2.07	-1.43	4.49	2.7	0.54	0.14	8.1	3.9	Not Active	Not Active
